From ChEMBL document CHEMBL1132170, “Structural and conformational requirements for high-affinity binding to the SH2 domain of Grb2(1)” (J Med Chem, 1999)
Square brackets hold non-standard residues; d marks the D form. Peptide text beside a SMILES is read from it. * marks the point of attachment. pY = N[C@@H](Cc1ccc(OP(=O)(O)O)cc1)C(=O)O; Propionyl = CCC(=O)*; NHBu = CCCCN*

Assays:
[1] = biological target: Proto-oncogene tyrosine-protein kinase Src (Homo sapiens, UniProt P12931); test: Inhibitory activity against binding of Src protein tyrosine kinase SH2 domain to biotinylated EPQY*EEIPI Peptide by ELISA.
Sequence of Proto-oncogene tyrosine-protein kinase Src (P12931 2-536 limits assumed): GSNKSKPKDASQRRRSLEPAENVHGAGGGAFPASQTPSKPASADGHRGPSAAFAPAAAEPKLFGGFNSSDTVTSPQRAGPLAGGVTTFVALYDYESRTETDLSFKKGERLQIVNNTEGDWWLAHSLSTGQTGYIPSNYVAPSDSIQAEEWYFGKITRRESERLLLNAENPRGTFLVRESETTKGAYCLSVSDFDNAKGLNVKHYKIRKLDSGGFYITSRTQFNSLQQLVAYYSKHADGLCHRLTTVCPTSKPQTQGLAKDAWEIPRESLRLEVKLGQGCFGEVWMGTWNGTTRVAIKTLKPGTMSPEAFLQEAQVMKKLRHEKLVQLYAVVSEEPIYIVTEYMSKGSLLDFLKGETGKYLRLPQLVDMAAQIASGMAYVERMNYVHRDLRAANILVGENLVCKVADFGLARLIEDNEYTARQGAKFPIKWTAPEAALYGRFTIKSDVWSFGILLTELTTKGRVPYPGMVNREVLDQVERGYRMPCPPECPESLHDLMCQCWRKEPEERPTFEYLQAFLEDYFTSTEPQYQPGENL
Method in brief: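 It competes with test compounds against biotinylated EPQY*EEIPI (6.0 nM) on streptavidin-coated plates for 1 h at rt. Detection is anti-GST, then AP-conjugated secondary with pNPP at 405 nm. IC50 comes from nonlinear regression, adjusted to the on-plate control peptide.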

[2] = biological target: Growth factor receptor-bound protein 2 (Homo sapiens, UniProt P62993); test: Inhibitory activity against binding of Growth factor receptor bound protein 2 to biotinylated KPFY*VNVEF Peptide by ELISA.
Method in brief: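 It is competed with test compounds against biotinylated KPFY*VNVEF (4.0 nM) captured on streptavidin plates for 1 h at rt. Bound GST is detected by rabbit anti-GST, then AP anti-rabbit with pNPP, read at 405 nm. IC50 comes from nonlinear regression, normalized to the on-plate control peptide.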

IC50 [1] | IC50 [2] | Compound
> 100000 nM | – | CC(C)[C@@H]1NC(=O)[C@H](Cc2ccc(OP(=O)(O)O)cc2)NC(=O)CNC(=O)[C@@H]2CCCN2C(=O)[C@H](C(C)C)NC(=O)[C@H](CC(N)=O)NC1=O
– | 520 nM | CC(C)[C@H]1NC(=O)[C@H](Cc2ccc(OP(=O)(O)O)cc2)NC(=O)CNC(=O)[C@@H]2CCCN2C(=O)[C@@H](C(C)C)NC(=O)[C@H](CC(N)=O)NC1=O
> 100000 nM | 10800 nM | CC(C)[C@H]1NC(=O)[C@H](Cc2ccc(OP(=O)(O)O)cc2)NC(=O)CNC(=O)[C@H]2CCCN2C(=O)[C@@H](C(C)C)NC(=O)[C@H](CC(N)=O)NC1=O
> 100000 nM | – | CC(C)[C@@H]1NC(=O)[C@H](Cc2ccc(OP(=O)(O)O)cc2)NC(=O)CCCCCCNC(=O)[C@@H]2CCCN2C(=O)[C@H](C(C)C)NC(=O)[C@H](CC(N)=O)NC1=O
– | 600 nM | CC(C)[C@H]1NC(=O)[C@H](Cc2ccc(OP(=O)(O)O)cc2)NC(=O)CCCCCCNC(=O)[C@@H]2CCCN2C(=O)[C@@H](C(C)C)NC(=O)[C@H](CC(N)=O)NC1=O
> 150000 nM | 1340 nM | CC(=O)N[C@H]1CCCCNC(=O)[C@H]2CCCN2C(=O)[C@H](C(C)C)NC(=O)[C@@H](CC(N)=O)NC(=O)[C@H](CC(C)C)NC(=O)[C@@H](Cc2ccc(OP(=O)(O)O)cc2)NC1=O
> 150000 nM | 110 nM | CC(=O)N[C@H]1CCCCNC(=O)[C@H]2CCCN2C(=O)[C@H](CC2CCCCC2)NC(=O)[C@@H](CC(N)=O)NC(=O)[C@H](C(C)C)NC(=O)[C@@H](Cc2ccc(OP(=O)(O)O)cc2)NC1=O
73000 nM | 180 nM | CC(=O)N[C@@H]1CCCCNC(=O)[C@H]2CCCN2C(=O)[C@H](C(C)C)NC(=O)[C@@H](CC(N)=O)NC(=O)[C@H](C(C)C)NC(=O)[C@@H](Cc2ccc(OP(=O)(O)O)cc2)NC1=O
38000 nM | – | CC(=O)N[C@H]1CSSC[C@@H](C(=O)O)NC(=O)[C@H]2CCCN2C(=O)[C@H](C(C)C)NC(=O)[C@@H](CC(N)=O)NC(=O)[C@H](C(C)C)NC(=O)[C@@H](Cc2ccc(OP(=O)(O)O)cc2)NC1=O
> 100000 nM | – | CC(C)[C@@H]1NC(=O)[C@H](Cc2ccc(OP(=O)(O)O)cc2)NC(=O)OCCCCCNC(=O)[C@@H]2CCCN2C(=O)[C@H](C(C)C)NC(=O)[C@H](CC(N)=O)NC1=O
– | 710 nM | CC(C)[C@H]1NC(=O)[C@H](Cc2ccc(OP(=O)(O)O)cc2)NC(=O)OCCCCCNC(=O)[C@@H]2CCCN2C(=O)[C@@H](C(C)C)NC(=O)[C@H](CC(N)=O)NC1=O
> 150000 nM | 70 nM | CC(=O)N[C@H]1CCCCNC(=O)[C@H]2CCCN2C(=O)[C@H](C(C)C)NC(=O)[C@@H](CC(N)=O)NC(=O)[C@H](C(C)C)NC(=O)[C@@H](Cc2ccc(OP(=O)(O)O)cc2)NC1=O
> 150000 nM | 1610 nM | CC(=O)N[C@H]1CCCCNC(=O)[C@H]2CCCN2C(=O)[C@H](C(C)C)NC(=O)[C@@H](CC(N)=O)NC(=O)[C@H](CC2CCCCC2)NC(=O)[C@@H](Cc2ccc(OP(=O)(O)O)cc2)NC1=O
– | 700 nM | CC(C)[C@H](NC(=O)[C@H](CC(N)=O)NC(=O)[C@@H](NC(=O)[C@H](Cc1ccc(OP(=O)(O)O)cc1)NC(=O)[C@H](Cc1ccccc1)NC(=O)[C@@H]1CCCN1C(=O)[C@@H](N)CCCCN)C(C)C)C(=O)N[C@@H](CCC(=O)O)C(=O)N[C@@H](Cc1ccccc1)C(=O)O (H-KPF[pY]VNVEF-OH)
> 100000 nM | 1630 nM | CCCCNC(=O)[C@@H]1CCCN1C(=O)[C@@H](NC(=O)[C@H](CC(N)=O)NC(=O)[C@@H](NC(=O)[C@H](Cc1ccc(OP(=O)(O)O)cc1)NC(=O)CC)C(C)C)C(C)C (Propionyl-[pY]VNVP-NHBu)
